Cneo AK release: Cryptococcus neoformans cell lysis inducers, primary screen, AK release luminescence, single concentration | C. neoformans lysis, adenylate kinase release luminescence, 4 h; normalised: neutral wells 0, clomiphene wells 100 | lysis activity, % at 15 µM | 0.2% of 360,000 active | AID 651654, 2012;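 active = mean lysis activity across replicates of at least 80%, whatever share of replicates individually reach that level; inactive = mean lysis activity below 80%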
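Schedule: static 4 h at 37 °C with compound, 1 h detection; system: C. neoformans cells; benchmarks: Clomiphene as positive control; buffer or medium: fresh YPD medium; measure: luminescence rise reflecting yeast cell lysis; measured by: luminescent adenylate kinase detection reagent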
PGC1a acetyl inh: inhibitors of PGC1a acetylation signal, primary screen, cell-based, U2OS, AlphaScreen, inhibitor mode; AlphaScreen anti-acetyl-lysine; with virally co-expressed GCN5 acetyltransferase; inhibition, % at 15.6 µM; 0.17% of 350,000 active; AID 651687, 2012;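 active = every replicate shows inhibition of at least 40%; inconclusive = mean inhibition at least 40% but some replicate below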;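 also: 0% = neutral control wells and 100% = positive control wells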
MITF TRPM1 HTS: activators of MITF-driven TRPM1 promoter reporter, primary screen, cell-based, SK-MEL-5, luciferase, single point. SK-MEL-5 TRPM1-promoter luciferase, 24 h; % of positive control, neutral wells = 0. activation, % at 12.5 µM. 0.75% of 300,000 active. AID 588334, 2011;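 active = mean activation of at least 80% with every replicate also reaching 80%; inconclusive = mean reaches 80% but some replicate falls short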;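 also: 0% = neutral control wells and 100% = parthenolide positive control wells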
Wnt act: Wnt/beta-catenin pathway activators, primary screen, cell-based, plate reader, single point. Wnt/beta-catenin reporter cell assay, activator. activation, % at 9.35 µM. 1.2% of 300,000 active. AID 743398, 2014; in the data active = activation above about 30%, passing the limit was not always enough; inconclusive = no clear call, values can overlap the other calls;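 also: 0% = neutral control wells and 100% = positive control wells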
* hit, by the source's call; ? = inconclusive; nt = no result given. Compounds with a hit are over-represented: about 1.5% of the library has one in this group of screens.

SMILES	Cneo AK release	PGC1a acetyl inh	MITF TRPM1 HTS	Wnt act
O=C(Nc1nc(COc2ccccc2)cs1)C12CC3CC(CC(C3)C1)C2	-3.6	-1.8	41.5	11.0
CC(C)NC(=O)N(C)C[C@H]1OCCCC[C@@H](C)Oc2ccc(NC(=O)c3ccccc3)cc2C(=O)N([C@@H](C)CO)C[C@H]1C	0.1	5.8	nt	nt
CC(C)NC(=O)N1CC[C@@H]2[C@@H](CO)N(C)c3ccc(-c4cccc(F)c4)cc3[C@@H]21	92.4*	9.9	nt	nt
Cc1ccc(S(=O)(=O)/N=C2/C=C(Sc3ncn[nH]3)C(=O)c3ccccc32)cc1	2.8	77.2*	-90.6	nt
CCc1cc(C(=O)Nc2ncccc2O)sc1C	-1.0	nt	2.3	36.5*
CCOc1ccc(NC(=O)c2nsc(Cl)c2Cl)cc1	-8.5	-4.3	66.7	53.7*
O=C1CCN(CCc2ccccc2)CCN1[C@H](CSc1ccc(Br)cc1)c1ccccc1	1.7	nt	-3.7	1.4
Nc1nc(-c2ccc3c(c2)CCO3)cs1	nt	nt	51.8	34.3*
COc1ccc(S(=O)(=O)N2CCN(CC(O)CN3CCOCC3)CC2)cc1 (configuration not stated)	-1.9	-10.3	0.4	53.1*
COc1ccc2c(=O)c(-c3nc(C)cs3)coc2c1	-7.6	3.4	-8.1	nt
O=C(NCCN1CCCCC1)[C@H]1N[C@H]2c3ccc(-c4ccncc4)c(=O)n3C[C@H]2[C@@H]1CO	98.2*	nt	nt	nt
COc1ccc(C#Cc2cnc3c(c2)C(=O)N([C@@H](C)CO)C[C@@H](C)[C@@H](CN(C)C(=O)CC2CC2)O3)cc1	0.8	-6.3	nt	nt
CC(=O)c1sc(NC(=O)c2cc(=O)c3ccccc3o2)nc1C	-4.5	nt	16.2	7.3
CC(C)NC(=O)Nc1ccc2c(c1)C(=O)N([C@H](C)CO)C[C@@H](C)[C@H](CN(C)C(=O)Nc1ccccc1)OCCCC[C@@H](C)O2	117.9*	-8.9	nt	nt
C[C@@H]1CN([C@@H](C)CO)C(=O)Cc2cc(NC(=O)Cc3ccccc3)ccc2O[C@@H]1CN(C)Cc1ccncc1	7.2	9.7	nt	nt
O=C(N[C@H]1CC[C@@H](CCNC(=O)C2CCOCC2)O[C@@H]1CO)c1ccccn1	1.9	-0.4	nt	nt
CO[C@H]1CN(C)C(=O)c2cc(NC(=O)Nc3ccccc3Cl)ccc2OC[C@@H](C)NC[C@H]1C	0.9	3.4	nt	nt
O=C(O)c1ccccc1C=NNc1ccc([N+](=O)[O-])cn1	-1.4	4.7	1.1	2.7
Cc1ccc(N=Cc2nc(-c3ccco3)oc2O)cc1	-3.6	10.5	103.7*	36.7*
CCOc1ccccc1NC(=O)c1ccc2ccccc2c1	-0.4	88.2*	nt	5.6
O=C(c1ccccc1)N1C[C@@H]2[C@H](c3ccccc31)[C@H](CO)N2Cc1cocn1	-1.6	-2.3	nt	nt
C[C@@H](NC(=O)C[C@H]1C=C[C@H](NC(=O)CN2CCOCC2)[C@@H](CO)O1)c1ccccc1	7.8	2.2	nt	nt
O=c1c2ccccc2nc2c3ccccc3c(NCc3cccnc3)nn12	nt	nt	2.9	-1.3
Clc1c(CSc2nc3ccccc3o2)nc2ccccn12	0.4	-5.8	9.2	nt
Cc1ccc(S(=O)(=O)N(C)C[C@@H]2Oc3ncc(-c4ccc(F)cc4)cc3C(=O)N([C@H](C)CO)C[C@@H]2C)cc1	-0.2	-2.3	nt	nt
SMILES	Cneo AK release	PGC1a acetyl inh	MITF TRPM1 HTS	Wnt act
O=[N+]([O-])c1cccc(-c2nnc(-c3ccc4c(c3)OCO4)o2)c1	nt	nt	22.1	-1.8
Cc1ccc(COn2c(-c3ccc(Cl)cc3)nc3ccc([N+](=O)[O-])cc32)cc1	-3.0	3.5	102.5*	42.4*
COCCNC(=O)c1cc(-c2cccc(OC)c2)on1	-6.0	nt	?	nt
Oc1ccc(/C=N/Nc2ncnc3nc[nH]c23)cc1	-0.7	0.5	-2.1	1.4
O=[N+]([O-])c1cccc(-c2cn(-c3ccccc3)c(=S)[nH]2)c1	nt	-8.5	3.1	13.2
CC(C)CC#Cc1cnc2c(c1)C(=O)N([C@H](C)CO)C[C@H](C)[C@@H](CN(C)Cc1cccc(F)c1)O2	87.8*	-17.7	nt	nt
O=C(N/N=C/c1ccc2c(c1)OCO2)c1cccs1	-11.5	-13.5	26.7	-4.4
CCCOc1ccc(-c2csc3nc[nH]c(=O)c23)cc1	-0.7	nt	48.0	37.9*
CCN(c1ccccc1)c1nc2ccsc2c(=O)s1	-7.4	-20.0	17.1	nt
C[C@H]1CN([C@@H](C)CO)C(=O)c2cccc(N(C)C)c2O[C@@H]1CN(C)Cc1ccc(C(F)(F)F)cc1	-2.1	-16.2	nt	nt
C[C@H](CO)N1C[C@H](C)[C@H](CN(C)Cc2ccc(C(=O)O)cc2)Oc2c(NS(=O)(=O)c3ccc(Cl)cc3)cccc2C1=O	51.6	3.4	nt	nt
N#Cc1cc(C#N)c(N2CCN(c3ccccn3)CC2)nc1N	nt	nt	98.5*	29.8
O=C(Cc1ccccc1F)Nc1ccc(SC(F)F)cc1	nt	nt	103.4*	22.9
COc1ccc2[nH]c(-c3ccc(C)cc3)cc(=O)c2c1	-3.7	7.0	-47.2	nt
O=C(Nc1ncccc1O)c1ccc2c(c1)OCCO2	nt	nt	21.4	99.3*
Cc1ccc(NC(=O)NC2CCCCCCC2)cc1	-1.0	9.3	63.8	35.3*
COc1ccc(NC(=O)NC2CCCCCCC2)cc1	-1.4	nt	59.3	6.2
C[C@H](CO)N1C[C@H](C)[C@H](CN(C)S(=O)(=O)c2ccc(F)cc2)Oc2c(NC(=O)c3cnccn3)cccc2C1=O	nt	4.9	nt	nt
C[C@@H]1CN([C@H](C)CO)S(=O)(=O)c2ccc(C3=CCCC3)cc2O[C@H]1CN(C)C(=O)c1ccc(F)cc1	7.0	-3.5	nt	nt
Cc1ccc(C(=O)NCC(=O)OCc2csc(-c3ccccc3)n2)cc1	-1.7	-1.8	2.7	2.1
O=S(=O)(/C=C/c1ccccc1)N1CCc2ccccc2C1	12.1	-22.8	1.3	-0.4
COc1ccccc1NNC(=O)c1cc(C(C)(C)C)nn1Cc1ccccc1	0.1	7.1	nt	54.0*
c1ccc(COc2ccc3nocc3c2)cc1	-1.5	nt	117.2*	32.4*
C[C@@H]1CN([C@H](C)CO)C(=O)CCCn2nncc2CO[C@H]1CN(C)S(=O)(=O)c1cn(C)cn1	1.0	105.5*	nt	-2.5
C[C@@H]1CCCCO[C@@H](CN(C)C(=O)c2ccccc2)[C@@H](C)CN([C@@H](C)CO)C(=O)c2cc(NC(=O)CCC(F)(F)F)ccc2O1	1.2	5.2	nt	nt
SMILES	Cneo AK release	PGC1a acetyl inh	MITF TRPM1 HTS	Wnt act
CC(C)c1ccccc1NC(=S)NN(Cc1ccccc1)c1ccccc1	230.6*	nt	nt	-5.7
C[C@@H]1CN([C@H](C)CO)C(=O)Cc2cc(NC(=O)Cc3ccccc3)ccc2O[C@H]1CN(C)C(=O)Nc1ccccc1	0.3	4.9	nt	nt
COC(=O)c1ccc(-c2nc3ccc(C)cc3o2)cc1	-3.2	9.3	-5.8	55.4*
COc1ccc(NC(=O)c2ccc3c(c2)N(C)CCS3)cc1	-0.4	nt	nt	52.7*
Cc1cs/c(=N/C(=S)Nc2ccccc2)n1C	nt	nt	102.0*	5.3
O=C(COC(=O)Cc1ccccc1F)Nc1ccc(SC(F)F)cc1	-4.5	6.6	-1.4	-3.0
